Reference: ChEMBL document CHEMBL3286129, “Optimization of peptidomimetic boronates bearing a P3 bicyclic scaffold as proteasome inhibitors” (Eur J Med Chem, 2014)

Assays:
[1] = test system: ACHN; test: Growth inhibition of human ACHN cells; format: functional
[2] = Growth inhibition of human OVCAR5 cells; format: functional; conditions: OVCAR-5
[3] = test system: SK-MEL-2; test: Growth inhibition of human SK-MEL-2 cells; format: functional
[4] = test system: SK-MEL-28; test: Growth inhibition of human SK-MEL-28 cells; format: functional
[5] = test system: HL-60(TB); test: Growth inhibition of human HL-60(TB) cells; format: functional
[6] = test system: NCI-H23; test: Growth inhibition of human NCI-H23 cells; format: functional
[7] = Cytotoxicity against human breast cancer cells assessed as cell growth at 10 uM relative to control; format: functional; conditions: Cancer cell lines, read-out: Activity
Procedure, shortened: (§1)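 Single-concentration screen against a panel of human cancer cell lines. Each value is the mean percent growth across the cell lines of that tumour subpanel.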

[8] = Growth inhibition of human LOXIMVI cells; format: functional; conditions: LOX IMVI
[9] = Cytotoxicity against human leukemia cells assessed as cell growth at 10 uM relative to control; format: functional; conditions: read-out: Activity; procedure, shortened: as §1
[10] = test system: COLO 205; test: Growth inhibition of human COLO205 cells; format: functional
[11] = Growth inhibition of human MOLT4 cells; format: functional
[12] = test system: CCRF-CEM; test: Growth inhibition of human CCRF-CEM cells; format: functional
[13] = test system: MDA-MB-468; test: Growth inhibition of human MDA-MB-468 cells; format: functional
[14] = Cytotoxicity against human renal cancer cells assessed as cell growth at 10 uM relative to control; format: functional; conditions: Cancer cell lines, read-out: Activity; procedure, shortened: as §1
[15] = Cytotoxicity against human prostate cancer cells assessed as cell growth at 10 uM relative to control; format: functional; conditions: Cancer cell lines, read-out: Activity; procedure, shortened: as §1
[16] = test system: A549; test: Growth inhibition of human A549/ATCC cells; format: functional
[17] = test system: RPMI-8226; test: Growth inhibition of human RPMI8226 cells; format: functional
[18] = Growth inhibition of human SF295 cells; format: functional; conditions: SF-295
[19] = Growth inhibition of human HOP92 cells; format: functional
[20] = test system: T47D; test: Growth inhibition of human T47D cells; format: functional
[21] = test system: SN12C; test: Growth inhibition of human SN12C cells; format: functional
[22] = test system: HT-29; test: Growth inhibition of human HT-29 cells; format: functional
[23] = test system: Malme-3M; test: Growth inhibition of human MALME-3M cells; format: functional
[24] = test system: NCI-H522; test: Growth inhibition of human NCI-H522 cells; format: functional
[25] = test system: MDA-MB-435; test: Growth inhibition of human MDA-MB-435 cells; format: functional
[26] = Growth inhibition of human OVCAR8 cells; format: functional
[27] = test system: CAKI-1; test: Growth inhibition of human CAKI-1 cells; format: functional
[28] = test system: A498; test: Growth inhibition of human A498 cells; format: functional
[29] = molecular target: T1, Proteasome Macropain subunit MB1 (Homo sapiens, UniProt P28074); test: Inhibition of chymotrypsin-like activity of 20S proteasome in human erythrocytes using Suc-Leu-Leu-Val-Tyr-AMC as substrate by fluorescence assay; conditions: read-out: Ki
T1 sequence (P28074 whole entry): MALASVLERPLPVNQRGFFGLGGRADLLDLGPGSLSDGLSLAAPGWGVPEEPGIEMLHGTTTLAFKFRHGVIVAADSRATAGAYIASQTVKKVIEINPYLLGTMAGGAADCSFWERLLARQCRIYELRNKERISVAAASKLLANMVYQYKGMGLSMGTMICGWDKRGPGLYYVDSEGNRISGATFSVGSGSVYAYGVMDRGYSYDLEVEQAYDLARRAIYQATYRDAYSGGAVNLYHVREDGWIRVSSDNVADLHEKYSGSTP

[30] = test system: SNB-75; test: Growth inhibition of human SNB75 cells; format: functional
[31] = test system: SK-OV-3; test: Growth inhibition of human SKOV3 cells; format: functional
[32] = Growth inhibition of human OVCAR4 cells; format: functional
[33] = test system: SNB-19; test: Growth inhibition of human SNB19 cells; format: functional
[34] = test system: U-251; test: Growth inhibition of human U251 cells; format: functional
[35] = test system: KM12; test: Growth inhibition of human KM12 cells; format: functional
[36] = test system: MCF7; test: Growth inhibition of human MCF7 cells; format: functional
[37] = Growth inhibition of human SF539 cells; format: functional
[38] = test system: SF-268; test: Growth inhibition of human SF268 cells; format: functional
[39] = test system: SK-MEL-5; test: Growth inhibition of human SK-MEL-5 cells; format: functional
[40] = Growth inhibition of human UO31 cells; format: functional; conditions: UO-31
[41] = read-out: LC50 (the source's name)

## CC(C)C[C@H](NC(=O)CCn1ccc2ncccc2c1=O)B(O)O
[1]
  GI50: 9.15 µM
  TGI: > 100 µM
[1]; [41]
  CC50: > 100 µM
[2]
  GI50: 17.1 µM
  LC50: > 100 µM
  TGI: > 100 µM
[3]
  GI50: 18.3 µM
  LC50: > 100 µM
  TGI: > 100 µM
[4]
  GI50: 7.17 µM
  TGI: > 100 µM
[4]; [41]
  CC50: > 100 µM
[5]
  GI50: 6.88 µM
  TGI: > 100 µM
[6]
  GI50: 25.4 µM
  TGI: > 100 µM
[6]; [41]
  CC50: > 100 µM
[7]
  growth at 10 µM: 68%
[8]
  GI50: 6.37 µM
  TGI: 28.4 µM
[8]; [41]
  CC50: > 100 µM
[9]
  growth at 10 µM: 34.8%
[10]
  GI50: 10 µM
  TGI: > 100 µM
[10]; [41]
  CC50: > 100 µM
[11]; MOLT-4
  GI50: 3.3 µM
  TGI: > 100 µM
[11]; MOLT-4, read-out: LC50 (the source's name)
  CC50: > 100 µM
[12]
  GI50: 2.35 µM
  TGI: > 100 µM
[12]; [41]
  CC50: > 100 µM
[13]
  GI50: 2.04 µM
  TGI: 9.96 µM
[13]; [41]
  CC50: > 100 µM
[14]
  growth at 10 µM: 76.1%
[15]
  growth at 10 µM: 98.5%
[16]
  GI50: 38 µM
  TGI: > 100 µM
[16]; [41]
  CC50: > 100 µM
[17]
  GI50: 3.22 µM
  TGI: > 100 µM
[17]; [41]
  CC50: > 100 µM
[18]
  GI50: 8.92 µM
  LC50: > 100 µM
  TGI: 36 µM
[19]; HOP-92
  GI50: 16.8 µM
  TGI: 71.3 µM
[19]; HOP-92, read-out: LC50 (the source's name)
  CC50: > 100 µM
[20]
  GI50: 4.67 µM
  TGI: > 100 µM
[20]; [41]
  CC50: > 100 µM
[21]
  GI50: 18 µM
  TGI: > 100 µM
[21]; [41]
  CC50: > 100 µM
[22]
  GI50: 6.77 µM
  LC50: > 100 µM
  TGI: > 100 µM
[23]
  GI50: 5.12 µM
  TGI: 62.2 µM
[23]; [41]
  CC50: > 100 µM
[24]
  GI50: 4.66 µM
  LC50: > 100 µM
  TGI: 21.7 µM
[25]
  GI50: 2.41 µM
  TGI: 7.02 µM
[25]; [41]
  CC50: 67.8 µM
[26]; OVCAR-8
  GI50: 37.5 µM
  TGI: > 100 µM
[26]; OVCAR-8, read-out: LC50 (the source's name)
  CC50: > 100 µM
[27]
  GI50: 19.4 µM
  TGI: > 100 µM
[27]; [41]
  CC50: > 100 µM
[28]
  GI50: 3.07 µM
  LC50: > 100 µM
  TGI: 24.3 µM
[29]
  Ki: 0.057 µM
[30]
  GI50: 13.3 µM
  LC50: > 100 µM
  TGI: 44.9 µM
[31]
  GI50: > 100 µM
  LC50: > 100 µM
  TGI: > 100 µM
[32]; OVCAR-4
  GI50: 28.4 µM
  TGI: > 100 µM
[32]; OVCAR-4, read-out: LC50 (the source's name)
  CC50: > 100 µM
[33]
  GI50: 41.2 µM
  TGI: > 100 µM
[33]; [41]
  CC50: > 100 µM
[34]
  GI50: 33 µM
  TGI: > 100 µM
[34]; [41]
  CC50: > 100 µM
[35]
  GI50: 17 µM
  LC50: > 100 µM
  TGI: 49.6 µM
[36]
  GI50: 3.61 µM
  TGI: > 100 µM
[36]; [41]
  CC50: > 100 µM
[37]; SF-539
  GI50: 2.76 µM
  TGI: 8.38 µM
[37]; SF-539, read-out: LC50 (the source's name)
  CC50: > 100 µM
[38]
  GI50: 14.7 µM
  LC50: > 100 µM
  TGI: > 100 µM
[39]
  GI50: 4.03 µM
  LC50 (concentration killing 50% of cells): > 100 µM
  TGI: 22.1 µM
[40]
  GI50: 19.4 µM
  LC50: > 100 µM
  TGI: > 100 µM
